Test results reported in publication PMC6548570 (Bioorganic & medicinal chemistry, 2019).

Key:
sigma-2 = sigma-2 (Homo sapiens, UniProt Q5BJF2); assay: Radioligand binding assay against sigma-2; settings: for pKi ± SEM Sigma-2: displacement of [3H]-DTG, <5 = not >50% inhibition at 10 μM single concentration
sigma-1 = sigma-1 (Homo sapiens, UniProt Q99720); assay: Radioligand binding assay against sigma-1
Mouse liver microsomal = format: in vitro ADME; settings: 37 °C
Outline: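 Mouse liver microsomes (0.4 mg/mL) with NADPH in 0.5 M phosphate buffer, test compound at 10 μM. T0 samples quenched at once with 2 volumes ice-cold acetonitrile; others shaken 60 min at 37 °C, then quenched likewise. Verapamil-HCl as control. After centrifugation, parent quantified by UPLC/MS (SRM). % remaining = (60 min/0 min concentration)×100; duplicate runs, mean reported.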

Chain of sigma-1 (Q99720 whole entry): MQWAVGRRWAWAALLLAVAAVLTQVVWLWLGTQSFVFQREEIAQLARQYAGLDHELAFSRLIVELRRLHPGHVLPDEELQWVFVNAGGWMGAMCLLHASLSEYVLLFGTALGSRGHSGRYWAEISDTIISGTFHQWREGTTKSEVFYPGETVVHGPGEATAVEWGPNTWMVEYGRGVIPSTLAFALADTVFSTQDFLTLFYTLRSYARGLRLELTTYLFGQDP
Chain of sigma-2 (Q5BJF2 whole entry): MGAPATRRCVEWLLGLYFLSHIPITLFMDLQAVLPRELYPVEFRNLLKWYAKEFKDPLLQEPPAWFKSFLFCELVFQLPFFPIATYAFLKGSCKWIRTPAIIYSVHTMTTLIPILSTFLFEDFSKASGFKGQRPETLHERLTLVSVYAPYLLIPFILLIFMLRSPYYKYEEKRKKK

SMILES | pKi ± SEM Sigma-2 (sigma-2) [M] | activity against sigma-2 (in words) (sigma-2) | other results
O=C(c1c2c(nn1-c1ccccc1)CCC(NCCc1ccc(C(F)(F)F)cc1)C2)N1CCCCC1 (stereo not shown) [7bc, (2-Phenyl-5-((4-(trifluoromethyl)phenethyl)amino)-4,5,6,7-tetrahydro-2H-indazol-3-yl)(piperidin-1-yl)methanone] | <5 |  | 
O=C(c1nn(Cc2ccccc2)c2c1CC(NCc1ccc(F)cc1)CC2)N1CCCCC1 (stereo not shown) [7ah, (1-Benzyl-5-((4-fluorobenzyl)amino)-4,5,6,7-tetrahydro-1H-indazol-3-yl)(piperidin-1-yl)methanone] | <5 |  | 
CCCn1nc(C(=O)N(C)C)c2c1CCC(SCc1ccc(F)cc1)C2 (stereo not shown) [compound 11, 5-((4-Fluorobenzyl)thio)-N,N-dimethyl-1-propyl-4,5,6,7-tetrahydro-1H-indazole-3-carboxamide] | <5 | completely lost | activity against sigma-1 (in words) (sigma-1): completely lost
O=C(c1nn(-c2ccccc2)c2c1CC(NCCc1cccc(O)c1)CC2)N1CCCCC1 (stereo not shown) [7af, (5-((3-Hydroxyphenethyl)amino)-1-phenyl-4,5,6,7-tetrahydro-1H-indazol-3-yl)(piperidin-1-yl)methanone] | <5 |  | 
O=C(c1nn(-c2ccccc2)c2c1CC(NCc1ccccc1)CC2)N1CCCCC1 (stereo not shown) [7ab, (5-(Benzylamino)-1-phenyl-4,5,6,7-tetrahydro-1H-indazol-3-yl)(piperidin-1-yl)methanone] |  |  | consumption by liver microsomes after 60 minutes (in words) (Mouse liver microsomal): nearly-completely consumed
O=C(c1c2c(nn1-c1ccccc1)CCC(NCc1ccc(F)cc1)C2)N1CCCCC1 (stereo not shown) [7ba, (5-((4-Fluorobenzyl)amino)-2-phenyl-4,5,6,7-tetrahydro-2H-indazol-3-yl)(piperidin-1-yl)methanone] |  |  | fold more potent against sigma-2 compared to N-1 regioisomer 7aa (sigma-2; N-2 vs N-1 regioisomer): > 60 fold; consumption by liver microsomes after 60 minutes (in words) (Mouse liver microsomal): nearly-completely consumed; fold more potent against sigma-1 compared to N-1 regioisomer 7aa (sigma-1; N-2 vs N-1 regioisomer): over 5 fold
O=C(c1nn(-c2ccccc2)c2c1CC(NCCc1ccc(C(F)(F)F)cc1)CC2)N1CCCCC1 (stereo not shown) [7ac, (1-Phenyl-5-((4-(trifluoromethyl)phenethyl)amino)-4,5,6,7-tetrahydro-1H-indazol-3-yl)(piperidin-1-yl)methanone] | <5 |  | 
NC(=O)c1ccc(-n2nc3c(c2C(=O)N2CCCCC2)CC(NCCc2ccccc2)CC3)cc1 (stereo not shown) [7bg, 4-(5-(Phenethylamino)-3-(piperidine-1-carbonyl)-4,5,6,7-tetrahydro-2H-indazol-2-yl)benzamide] | <5 |  | 
O=C(c1c2c(nn1-c1ccc(F)cc1)CCC(NCc1ccc(F)cc1)C2)N1CCCCC1 (stereo not shown) [7bf, (5-((4-Fluorobenzyl)amino)-2-(4-fluorophenyl)-4,5,6,7-tetrahydro-2H-indazol-3-yl)(piperidin-1-yl)methanone] |  |  | selectivity for sigma-1 against sigma-2 (sigma-1; sigma-1 over sigma-2): over 500 fold
CCCn1nc(C(=O)N(C)C)c2c1CCC(NC(=O)c1ccc(F)cc1)C2 (stereo not shown) [compound 13, 5-(4-Fluorobenzamido)-N,N-dimethyl-1-propyl-4,5,6,7-tetrahydro-1H-indazole-3-carboxamide] | <5 | complete loss of activity | activity against sigma-1 (in words) (sigma-1): complete loss of activity
CCCn1nc(C(=O)N(C)C)c2c1CCC(OCc1ccc(F)cc1)C2 (stereo not shown) [compound 9, 5-((4-Fluorobenzyl)oxy)-N,N-dimethyl-1-propyl-4,5,6,7-tetrahydro-1H-indazole-3-carboxamide] | <5 | completely lost | activity against sigma-1 (in words) (sigma-1): completely lost
O=C(c1nn(-c2ccccc2)c2c1CC(NCc1ccc(F)cc1)CC2)N1CCCCC1 (stereo not shown) [7aa, (5-((4-Fluorobenzyl)amino)-1-phenyl-4,5,6,7-tetrahydro-1H-indazol-3-yl)(piperidin-1-yl)methanone] | <5 | no activity | 
CCCn1nc(C(=O)N(C)C)c2c1CCC(NS(=O)(=O)c1ccc(F)cc1)C2 (stereo not shown) [compound 14, 5-((4-Fluorophenyl)sulfonamido)-N,N-dimethyl-1-propyl-4,5,6,7-tetrahydro-1H-indazole-3-carboxamide] | <5 | complete loss of activity | activity against sigma-1 (in words) (sigma-1): complete loss of activity
O=C(c1nn(Cc2ccccc2)c2c1CC(NCCc1ccncc1)CC2)N1CCCCC1 (stereo not shown) [7ag, (1-Benzyl-5-((2-(pyridin-4-yl)ethyl)amino)-4,5,6,7-tetrahydro-1H-indazol-3-yl)(piperidin-1-yl)methanone] | <5 |  | 
